In ChEMBL document CHEMBL1687840, “Vancomycin bonded to bone grafts prevents bacterial colonization” (Antimicrob Agents Chemother, 2011):
Activity calls are given as the source filed them. The calls are words filed in the database; no cut-off is given here.

Tests used:
[1] = system: Staphylococcus aureus; test: Antibacterial activity against Staphylococcus aureus Xen36 infected in drug treated human morselized bone allograft assessed as reduction of bacterial count after 12 hrs followed by additional 4 hrs in presence of 10 ug/ml of drug by colony counting; assay type: functional, organism-based
Method in brief: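 Control or modified allograft incubated with S. aureus (1 ml, 10^4 CFU/ml) in TSB 12 h, either with 10 μg/ml solution VAN added alongside inoculum, or washed, transferred and given 4 h in TSB with 10 μg/ml VAN; after 16 h total, washed, adherent bacteria sonicated off, plated and counted, expressed as % of control per condition.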

[2] = Cytotoxicity in human FOB on drug treated bone allograft assessed as release of lactate dehydrogenase after 1 day; settings: 24 h
Method in brief: (§1)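 hFOB cells grown on flat cortical allograft 1 or 3 days; LDH released into medium measured with Tox-7 kit, given as percentage of released over total cellular LDH, normalized to day 1 controls; at least three experiments, means ± standard errors.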

[3] = Cytotoxicity in human FOB on drug treated bone allograft assessed as release of lactate dehydrogenase after 3 days; settings: 72 h; method in brief: as §1
[4] = Cytotoxicity in human FOB on drug treated bone allograft assessed as changes on cytoskeletal architecture after 48 hrs by propidium iodide staining
Method in brief: (§2)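 Cortical allograft pieces (1 × 1 cm; 70% ethanol, PBS and medium rinses, 10 min UV) seeded with 1 ml of 50,000 cells/ml hFOB in DMEM-F-12 with 10% FBS; after 48 h fixed (4% paraformaldehyde), permeabilized (0.1% Triton X-100), stained with Alexa 488-phalloidin and propidium iodide 30 min RT, imaged by confocal microscopy.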

[5] = Stability of the human bone graft-bound drug in phosphate buffer saline after 7 days by immunofluorescent staining; assay type: ADME; settings: 168 h
Method in brief: (§3)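 About 10 mg modified allograft held 7 days at 37°C in 1 ml water, PBS, DMEM-F-12 with 10% FBS, or S. aureus in TSB (bacteria removed by 30 min sonication in 1% SDS), or kept dry in air; then PBS-washed, blocked in 10% FBS/PBS 1 h, rabbit anti-VAN IgG 1:500 at 4°C 12 h, Alexa Fluor 488 anti-rabbit 1:1,000 RT 1 h, viewed by epifluorescence.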

[6] = Stability of the human bone graft-bound drug in water after 7 days by immunofluorescent staining; assay type: ADME; settings: 168 h; method in brief: as §3
[7] = system: Staphylococcus aureus; test: Antibacterial activity against Staphylococcus aureus Xen36 infected in drug treated human morselized bone allograft assessed as inhibition of biofilm formation after 12 hrs by confocal laser scanning microscopy; assay type: functional, organism-based
Method in brief: (§4)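 Allograft morsels challenged with S. aureus (1 ml, 1 × 10^4 CFU/ml) in TSB at 37°C without agitation for 5 or 12 h, washed three times in PBS, stained with Live/Dead BacLight (20 min, RT), imaged by confocal laser scanning microscopy with Z-plane optical sectioning and reconstruction.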

[8] = Cytotoxicity in human FOB on drug treated bone allograft assessed as increase of protein level after 3 days; settings: 72 h
Method in brief: (§5)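 hFOB cells cultured on sterilized flat cortical allograft in DMEM-F-12 with 10% FBS for 1 or 3 days, lysed with M-PER buffer 30 min with shaking; total protein by Bradford assay as index of adhesion and proliferation; at least three experiments, means ± standard errors.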

[9] = species: Homo sapiens; test: Binding affinity to human morselized allograft bone by immunohistochemical analysis
Method in brief: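 Human cancellous/cortical bone granules (0.5–2.0 mm), EDTA-treated, with covalently coupled VAN and washed until eluent gave no S. aureus disk-diffusion inhibition. PBS-washed ×3, blocked 1 h in 10% FBS/PBS, rabbit anti-VAN IgG (1:500) 12 h at 4°C, Alexa 488 anti-rabbit (1:1,000) 1 h RT, epifluorescence read-out. Uncoupled bone as control.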

[10] = system: Escherichia coli; test: Antibacterial activity against Escherichia coli DH5[alpha] infected in drug treated human morselized bone allograft assessed as reduction of bacterial count after up to 12 hrs by colony counting; assay type: functional, organism-based
Method in brief: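 Sterilized allograft granules (0.5–2.0 mm, human cancellous/cortical) incubated without agitation at 37°C in TSB with 1 ml of 1 × 10^4 CFU/ml bacteria (overnight TSB culture, 250 rpm, 37°C) for 2, 5, 8 or 12 h; washed three times with PBS, three more times, sonicated 5 min in 0.3% Tween 80/PBS, serially diluted, plated on Petrifilms and colonies counted; S. aureus shown as % of control per time point.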

[11] = system: Staphylococcus aureus; test: Antibacterial activity against Staphylococcus aureus Xen36 infected in drug treated human morselized bone allograft assessed as inhibition of biofilm formation after 6 hrs by scanning electron microscopy; assay type: functional, organism-based
Method in brief: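 Allograft morsels exposed to S. aureus in TSB for 6 h, then examined by scanning electron microscopy at low magnification, ×1,500 and ×4,000 for adherent bacteria and biofilm.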

[12] = Cytotoxicity in human FOB on drug treated bone allograft assessed as morphological changes after 48 hrs by propidium iodide staining; method in brief: as §2
[13] = Stability of the human bone graft-bound drug 7 days after incubation with Staphylococcus aureus in trypticase soy broth by immunofluorescent staining; assay type: ADME; settings: 168 h; method in brief: as §3
[14] = Cytotoxicity in human FOB on drug treated bone allograft assessed as increase of protein level after 1 day; settings: 24 h; method in brief: as §5
[15] = Stability of the human bone graft-bound drug in dulbecco modified eagle medium after 7 days by immunofluorescent staining; assay type: ADME; settings: 168 h; method in brief: as §3
[16] = system: Staphylococcus aureus; test: Antibacterial activity against Staphylococcus aureus Xen36 infected in drug treated human morselized bone allograft assessed as inhibition of biofilm formation after 5 hrs by confocal laser scanning microscopy; assay type: functional, organism-based; method in brief: as §4
[17] = Stability of the human bone graft-bound drug in air after 7 days by immunofluorescent staining; assay type: ADME; settings: 168 h; method in brief: as §3

**Q.** With `CN[C@H](CC(C)C)C(=O)N[C@H]1C(=O)N[C@@H](CC(N)=O)C(=O)N[C@H]2C(=O)N[C@H]3C(=O)N[C@H](C(=O)N[C@H](C(=O)O)c4cc(O)cc(O)c4-c4cc3ccc4O)[C@H](O)c3ccc(c(Cl)c3)Oc3cc2cc(c3O[C@@H]2O[C@H](CO)[C@@H](O)[C@H](O)[C@H]2O[C@H]2C[C@](C)(N)[C@H](O)[C@H](C)O2)Oc2ccc(cc2Cl)[C@H]1O` [VANCOMYCIN] as the molecule, how does the Activity [1] read?
**A.** Its Activity is “Active”.

**Q.** And the Activity [2]?
**A.** The Activity was “Non-toxic”.

**Q.** What about the Activity [3] of the same molecule?
**A.** The Activity was “Non-toxic”.

**Q.** And the Activity [4]?
**A.** Its Activity is “Non-toxic”.

**Q.** And the Stability [5]?
**A.** Its Stability is “Stable”.

**Q.** What about the Stability [6] of the same molecule?
**A.** Its Stability is “Stable”.

**Q.** What about the Activity [7] of the same molecule?
**A.** Its Activity is “Active”.

**Q.** What about the Activity [8] of the same molecule?
**A.** The Activity was “Non-toxic”.

**Q.** And the Activity [9]?
**A.** The Activity was “Active”.

**Q.** What about the Activity [10] of the same molecule?
**A.** The Activity was “inactive”.

**Q.** And the Activity [11]?
**A.** Its Activity is “Active”.

**Q.** And the Activity [12]?
**A.** The Activity was “Non-toxic”.

**Q.** What about the Stability [13] of the same molecule?
**A.** Its Stability is “Stable”.

**Q.** And the Activity [14]?
**A.** Its Activity is “Toxic”.

**Q.** And the Stability [15]?
**A.** Its Stability is “Stable”.

**Q.** And the Activity [16]?
**A.** Its Activity is “Active”.

**Q.** What about the Stability [17] of the same molecule?
**A.** Its Stability is “Stable”.
